Reference: ChEMBL document CHEMBL4043244, “Diverse amide analogs of sulindac for cancer treatment and prevention” (Bioorg Med Chem Lett, 2017)

Experiments:
Format in all cases: functional
PC-3 = assay: Growth inhibition of human PC3 cells after 72 hrs by CellTiter-Glo reagent based assay; conditions: PC-3, 72 h
In short: (§1)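 Cancer cell lines (PC3 prostate, HT29 colorectal carcinoma, MDA-MB-231 breast) were screened by quantitative high-throughput screening in whole cells, and CC50 values were derived.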

MDA-MB-231 = assay: Growth inhibition of human MDA-MB-231 cells after 72 hrs by CellTiter-Glo reagent based assay; conditions: MDA-MB-231, 72 h; in short: as §1
HT-29 = assay: Growth inhibition of human HT-29 cells after 72 hrs by CellTiter-Glo reagent based assay; conditions: HT-29, 72 h; in short: as §1

| SMILES | CC50 (PC-3) [µM] | CC50 (MDA-MB-231) [µM] | CC50 (HT-29) [µM] |
| --- | --- | --- | --- |
| CC1=C(CC(=O)NCCC(C)C)c2cc(F)ccc2/C1=C\c1ccc([S+](C)[O-])cc1 (configuration not stated) | 20.2 | 27.7 | 17.7 |
| CSc1ccc(/C=C2/C(C)=C(CC(=O)NCc3cccs3)c3cc(F)ccc32)cc1 | 11 | 5.66 | 2.16 |
| COc1cc(/C=C2/C(C)=C(CC(=O)NCCN3CCCC3)c3cc(F)ccc32)cc(OC)c1OC | 46.5 | 41.1 | 13.4 |
| CSc1ccc(/C=C2/C(C)=C(CC(=O)N(C)CCN(C)S(=O)(=O)c3cccc4ccccc34)c3cc(F)ccc32)cc1 | > 50 | > 50 | 16.2 |
| CC1=C(CC(=O)NCc2ccccc2)c2cc(F)ccc2/C1=C\c1nc2ccccc2s1 | > 50 | 19.6 | 23.6 |
| CC1=C(CC(=O)N2CCN(CCCN(C)C)CC2)c2cc(F)ccc2/C1=C\c1ccc([S+](C)[O-])cc1 (configuration not stated) | > 50 | 46.2 | 23.8 |
| CSc1ccc(/C=C2/C(C)=C(CC(=O)N(C)CCN(C)S(=O)(=O)c3ccccc3)c3cc(F)ccc32)cc1 | > 50 | > 50 | 8.82 |
| COc1cc(/C=C2/C(C)=C(CC(=O)N3CCC[C@H]3CN3CCCC3)c3cc(F)ccc32)cc(OC)c1OC | 12.3 | 11.1 | 4.22 |
| CC1=C(CC(=O)N(C)CCN(C)C(=O)[C@@H](N)C(C)C)c2cc(F)ccc2/C1=C\c1ccc([S+](C)[O-])cc1 (some centres not stated) | > 50 | > 50 | 30.2 |
| CSc1ccc(/C=C2/C(C)=C(CC(=O)N3CCN(C)CC3)c3cc(F)ccc32)cc1 | 13.4 | 11.5 | 4.29 |
| CCN1CCC[C@H]1CNC(=O)CC1=C(C)/C(=C/c2ccc(SC)cc2)c2ccc(F)cc21 | 4.64 | 3.72 | 1.16 |
| CSc1ccc(/C=C2/C(C)=C(CC(=O)N(C)CCN(C)S(=O)(=O)c3ccc4ccccc4c3)c3cc(F)ccc32)cc1 | > 50 | > 50 | 35.3 |
| CSc1ccc(/C=C2/C(C)=C(CC(=O)NCc3ccc(N(C)C)cc3)c3cc(F)ccc32)cc1 | > 50 | > 50 | > 50 |
| CC1=C(CC(=O)N(C)CCN(C)S(=O)(=O)c2cccc3ccccc23)c2cc(F)ccc2/C1=C\c1ccc([S+](C)[O-])cc1 (configuration not stated) | 8.96 | 29.1 | 3.99 |
| CSc1ccc(/C=C2/C(C)=C(CC(=O)NCc3ccccc3)c3cc(F)ccc32)cc1 | 16.4 | 3.61 | 1.52 |
| CSc1ccc(/C=C2/C(C)=C(CC(=O)NCCC3CCCN3C)c3cc(F)ccc32)cc1 (configuration not stated) | 4.33 | 3.75 | 1.41 |
| CCN1CCC[C@H]1CNC(=O)CC1=C(C)/C(=C/c2nc3ccccc3s2)c2ccc(F)cc21 | 7.72 | 5.58 | 1.66 |
| CCN1CCC[C@H]1CNC(=O)CC1=C(C)/C(=C/c2ccc([S+](C)[O-])cc2)c2ccc(F)cc21 (some centres not stated) | > 50 | > 50 | 19 |
| CC1=C(CC(=O)NCCN(C)C)c2cc(F)ccc2/C1=C\c1ccncc1 | 28.9 | 18.1 | 6.89 |
| CCN(CC)CCNC(=O)CC1=C(C)/C(=C/c2nc3ccccc3s2)c2ccc(F)cc21 | 4.48 | 3.54 | 1.12 |

| SMILES | CC50 (PC-3) [µM] | CC50 (MDA-MB-231) [µM] | CC50 (HT-29) [µM] |
| --- | --- | --- | --- |
| COC(=O)[C@H](C)NC(=O)CC1=C(C)/C(=C/c2ccc(SC)cc2)c2ccc(F)cc21 | > 50 | 38.9 | 23.9 |
| CC1=C(CC(=O)N(C)CCN(C)S(=O)(=O)c2ccc3ccccc3c2)c2cc(F)ccc2/C1=C\c1ccc([S+](C)[O-])cc1 (configuration not stated) | 7.52 | 32.1 | 6.35 |
| CC1=C(CC(=O)NCCN(C)C)c2cc(F)ccc2/C1=C\c1ccc(S(C)(=O)=O)cc1 | > 50 | 37.5 | 12.7 |
| CC1=C(CC(=O)NCc2ccco2)c2cc(F)ccc2/C1=C\c1ccc([S+](C)[O-])cc1 (configuration not stated) | > 50 | 2.73 | 1 |
| CSc1ccc(/C=C2/C(C)=C(CC(=O)N3CCNCC3)c3cc(F)ccc32)cc1 | 6.5 | 3.69 | 2.47 |
| CC1=C(CC(=O)NCCN(C)C)c2cc(F)ccc2/C1=C\c1nc2ccccc2s1 | 4.88 | 3.63 | 1.57 |
| CSc1ccc(/C=C2/C(C)=C(CC(=O)NCCN3CCNCC3)c3cc(F)ccc32)cc1 | 6.66 | 7.66 | 2.98 |
| CSc1ccc(/C=C2/C(C)=C(CC(=O)N(C)CCN(C)S(=O)(=O)c3cccc4c(N(C)C)cccc34)c3cc(F)ccc32)cc1 | > 50 | > 50 | > 50 |
| CSc1ccc(/C=C2/C(C)=C(CC(=O)NCCN3CCCC3)c3cc(F)ccc32)cc1 | 5.27 | 3.78 | 1.81 |
| CCS(=O)(=O)N(C)CCN(C)C(=O)CC1=C(C)/C(=C/c2ccc(SC)cc2)c2ccc(F)cc21 | 14.3 | 10.1 | 4.2 |
| COc1cc(/C=C2/C(C)=C(CC(=O)NCCN3CCCCC3)c3cc(F)ccc32)cc(OC)c1OC | 9.62 | 10.4 | 4.18 |
| CSc1ccc(/C=C2/C(C)=C(CC(=O)NCc3cccnc3)c3cc(F)ccc32)cc1 | 18.5 | 7.36 | 4.83 |
| CSc1ccc(/C=C2/C(C)=C(CC(=O)NCCN3CCCCC3)c3cc(F)ccc32)cc1 | 5.36 | 5.42 | 1.65 |
| CSc1ccc(/C=C2/C(C)=C(CC(=O)NCCC(C)C)c3cc(F)ccc32)cc1 | > 50 | > 50 | > 50 |
| CC1=C(CC(=O)N(C)CCN(C)S(=O)(=O)c2ccc(C)cc2)c2cc(F)ccc2/C1=C\c1ccc([S+](C)[O-])cc1 (configuration not stated) | 11 | 17.8 | 6.18 |
| CC1=C(CC(=O)N2CCC[C@H]2CN2CCCC2)c2cc(F)ccc2/C1=C\c1ccc([S+](C)[O-])cc1 (some centres not stated) | > 50 | > 50 | 20.2 |
| CC1=C(CC(=O)N(C)CCN(C)S(=O)(=O)c2ccccc2)c2cc(F)ccc2/C1=C\c1ccc([S+](C)[O-])cc1 (configuration not stated) | 8.2 | 12.2 | 6.09 |
| COc1cc(/C=C2/C(C)=C(CC(=O)NCCC(C)C)c3cc(F)ccc32)cc(OC)c1OC | 8.2 | 8.73 | 5.24 |
| CC1=C(CC(=O)N2CCN(c3ccncc3)CC2)c2cc(F)ccc2/C1=C\c1ccc([S+](C)[O-])cc1 (configuration not stated) | 21.9 | 22.7 | 9.2 |
| CC1=C(CC(=O)NCCC(C)C)c2cc(F)ccc2/C1=C\c1nc2ccccc2s1 | > 50 | 24.2 | > 50 |

| SMILES | CC50 (PC-3) [µM] | CC50 (MDA-MB-231) [µM] | CC50 (HT-29) [µM] |
| --- | --- | --- | --- |
| CSc1ccc(/C=C2/C(C)=C(CC(=O)Nc3ccc(N(C)C)cc3)c3cc(F)ccc32)cc1 | > 50 | 30.6 | > 50 |
| CSc1ccc(/C=C2/C(C)=C(CC(=O)NCc3ccco3)c3cc(F)ccc32)cc1 | 13 | 3.4 | 2.08 |
| CSc1ccc(/C=C2/C(C)=C(CC(=O)N(C)CCN(C)S(=O)(=O)c3ccc(C)cc3)c3cc(F)ccc32)cc1 | > 50 | > 50 | 12.9 |
| CC1=C(CC(=O)N2CCC[C@H]2CN2CCCC2)c2cc(F)ccc2/C1=C\c1nc2ccccc2s1 | 4.25 | 3.61 | 1.58 |
| COC(=O)[C@@H](C)NC(=O)CC1=C(C)/C(=C/c2ccc(SC)cc2)c2ccc(F)cc21 | 44.2 | 32 | 16.2 |
| CSc1ccc(/C=C2/C(C)=C(CC(=O)NN3CCN(C)CC3)c3cc(F)ccc32)cc1 | 4.45 | 4.1 | 1.64 |
| CC1=C(CC(=O)NCCN2CCCC2)c2cc(F)ccc2/C1=C\c1ccncc1 | 10.2 | 7.19 | 2.68 |
| CSc1ccc(/C=C2/C(C)=C(CC(=O)N(C)CCN(C)C(=O)[C@@H](N)C(C)C)c3cc(F)ccc32)cc1 | 7.08 | 7.33 | 3.72 |
| CC1=C(CC(=O)N2CCC(N3CCCCC3)CC2)c2cc(F)ccc2/C1=C\c1ccc([S+](C)[O-])cc1 (configuration not stated) | > 50 | > 50 | > 50 |
| CSc1ccc(/C=C2/C(C)=C(CC(=O)NCc3ccccn3)c3cc(F)ccc32)cc1 | 13.6 | 13.7 | 10.3 |
| CNCCN(C)C(=O)CC1=C(C)/C(=C/c2cc(OC)c(OC)c(OC)c2)c2ccc(F)cc21 | 23.1 | 17 | 8.05 |
| CC1=C(CC(=O)N(C)CCN(C)S(=O)(=O)c2cccc3c(N(C)C)cccc23)c2cc(F)ccc2/C1=C\c1ccc([S+](C)[O-])cc1 (configuration not stated) | 9.2 | > 50 | 10.6 |
| COC(=O)[C@H](Cc1cnc[nH]1)NC(=O)CC1=C(C)/C(=C/c2ccc(SC)cc2)c2ccc(F)cc21 | > 50 | > 50 | 23 |
| CCS(=O)(=O)N(C)CCN(C)C(=O)CC1=C(C)/C(=C/c2ccc([S+](C)[O-])cc2)c2ccc(F)cc21 (configuration not stated) | > 50 | > 50 | 42.6 |
| CC1=C(CC(=O)NCc2ccco2)c2cc(F)ccc2/C1=C\c1nc2ccccc2s1 | 26.4 | 6.7 | 5.48 |
| CSc1ccc(/C=C2/C(C)=C(CC(=O)N3CCC(N4CCCCC4)CC3)c3cc(F)ccc32)cc1 | 4.06 | 2.61 | 1.06 |
| CC1=C(CC(=O)N(C)CCN(C)S(C)(=O)=O)c2cc(F)ccc2/C1=C\c1ccc([S+](C)[O-])cc1 (configuration not stated) | 42.6 | 12.5 | 12.4 |
| CSc1ccc(/C=C2/C(C)=C(CC(=O)N(C)CCN(C)S(C)(=O)=O)c3cc(F)ccc32)cc1 | 15.5 | 11.6 | 4.04 |
| CSc1ccc(/C=C2/C(C)=C(CC(=O)NCc3ccncc3)c3cc(F)ccc32)cc1 | 5.83 | 6.46 | 4.88 |
